Results published in ChEMBL document CHEMBL3286193, “Discovery of a series of 2,5-diaminopyrimidine covalent irreversible inhibitors of Bruton's tyrosine kinase with in vivo antitumor activity” (J Med Chem, 2014).
Active and inactive are the calls of the source. The rule behind the calls is not given here.

Experiments:
[1] = target: Tyrosine-protein kinase SYK (Homo sapiens) (UniProt P43405); assay: Inhibition of SYK (unknown origin) at 0.5 uM by [33P]-ATP filter binding assay
Summary of the method: (§1)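 Kinase panel of 18 enzymes; inhibition tested at 0.5 μM. Values are means of duplicates.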

[2] = target: Protein kinase C alpha type (Homo sapiens) (UniProt P17252); assay: Inhibition of PKC-alpha (unknown origin) at 0.5 uM by [33P]-ATP filter binding assay; summary of the method: as §1
[3] = target: Receptor tyrosine-protein kinase erbB-2 (Homo sapiens, UniProt P04626); assay: Inhibition of HER2 (unknown origin) after 1 hr by HTRF assay
Receptor tyrosine-protein kinase erbB-2, sequence (P04626 whole entry): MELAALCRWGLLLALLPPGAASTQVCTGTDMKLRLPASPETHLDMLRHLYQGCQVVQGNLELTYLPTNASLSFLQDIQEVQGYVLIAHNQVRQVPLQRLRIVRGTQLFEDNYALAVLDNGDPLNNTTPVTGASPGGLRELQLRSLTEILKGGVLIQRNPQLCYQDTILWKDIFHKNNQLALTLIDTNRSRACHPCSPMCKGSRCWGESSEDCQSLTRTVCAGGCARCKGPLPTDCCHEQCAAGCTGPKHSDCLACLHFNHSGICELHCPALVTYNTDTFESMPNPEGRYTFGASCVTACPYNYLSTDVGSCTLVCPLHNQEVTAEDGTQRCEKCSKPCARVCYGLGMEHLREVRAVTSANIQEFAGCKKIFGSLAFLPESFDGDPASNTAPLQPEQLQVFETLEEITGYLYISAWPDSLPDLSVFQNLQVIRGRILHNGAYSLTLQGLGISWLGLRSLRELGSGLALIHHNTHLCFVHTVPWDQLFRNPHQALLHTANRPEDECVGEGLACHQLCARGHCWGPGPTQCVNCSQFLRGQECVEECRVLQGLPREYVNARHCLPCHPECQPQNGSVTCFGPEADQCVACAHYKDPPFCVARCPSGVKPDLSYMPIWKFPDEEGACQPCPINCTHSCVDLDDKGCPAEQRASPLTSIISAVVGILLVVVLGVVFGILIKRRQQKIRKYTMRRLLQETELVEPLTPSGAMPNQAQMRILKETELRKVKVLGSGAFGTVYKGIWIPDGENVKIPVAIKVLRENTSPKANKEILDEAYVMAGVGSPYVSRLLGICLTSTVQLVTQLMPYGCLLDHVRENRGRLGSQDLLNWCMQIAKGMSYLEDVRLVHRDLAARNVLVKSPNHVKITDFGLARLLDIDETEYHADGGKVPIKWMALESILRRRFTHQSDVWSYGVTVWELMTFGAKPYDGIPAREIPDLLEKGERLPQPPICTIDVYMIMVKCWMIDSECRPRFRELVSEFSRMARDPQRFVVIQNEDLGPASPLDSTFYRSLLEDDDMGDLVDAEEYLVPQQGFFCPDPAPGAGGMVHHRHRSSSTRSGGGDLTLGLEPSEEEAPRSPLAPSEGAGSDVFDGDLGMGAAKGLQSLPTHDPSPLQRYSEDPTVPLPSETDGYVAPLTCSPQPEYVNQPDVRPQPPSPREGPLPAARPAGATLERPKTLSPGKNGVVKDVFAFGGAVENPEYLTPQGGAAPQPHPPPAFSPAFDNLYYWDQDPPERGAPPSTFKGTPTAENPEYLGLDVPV
Summary of the method: (§2)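 Recombinant kinases tested by HTRF KinEase protocol. Enzyme preincubated with inhibitor for a fixed 10 min. IC50 values are means of duplicates.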

[4] = target: Receptor tyrosine-protein kinase erbB-4 (Homo sapiens, UniProt Q15303); assay: Inhibition of HER4 (unknown origin) after 1 hr by HTRF assay; summary of the method: as §2
Receptor tyrosine-protein kinase erbB-4, sequence (Q15303 whole entry): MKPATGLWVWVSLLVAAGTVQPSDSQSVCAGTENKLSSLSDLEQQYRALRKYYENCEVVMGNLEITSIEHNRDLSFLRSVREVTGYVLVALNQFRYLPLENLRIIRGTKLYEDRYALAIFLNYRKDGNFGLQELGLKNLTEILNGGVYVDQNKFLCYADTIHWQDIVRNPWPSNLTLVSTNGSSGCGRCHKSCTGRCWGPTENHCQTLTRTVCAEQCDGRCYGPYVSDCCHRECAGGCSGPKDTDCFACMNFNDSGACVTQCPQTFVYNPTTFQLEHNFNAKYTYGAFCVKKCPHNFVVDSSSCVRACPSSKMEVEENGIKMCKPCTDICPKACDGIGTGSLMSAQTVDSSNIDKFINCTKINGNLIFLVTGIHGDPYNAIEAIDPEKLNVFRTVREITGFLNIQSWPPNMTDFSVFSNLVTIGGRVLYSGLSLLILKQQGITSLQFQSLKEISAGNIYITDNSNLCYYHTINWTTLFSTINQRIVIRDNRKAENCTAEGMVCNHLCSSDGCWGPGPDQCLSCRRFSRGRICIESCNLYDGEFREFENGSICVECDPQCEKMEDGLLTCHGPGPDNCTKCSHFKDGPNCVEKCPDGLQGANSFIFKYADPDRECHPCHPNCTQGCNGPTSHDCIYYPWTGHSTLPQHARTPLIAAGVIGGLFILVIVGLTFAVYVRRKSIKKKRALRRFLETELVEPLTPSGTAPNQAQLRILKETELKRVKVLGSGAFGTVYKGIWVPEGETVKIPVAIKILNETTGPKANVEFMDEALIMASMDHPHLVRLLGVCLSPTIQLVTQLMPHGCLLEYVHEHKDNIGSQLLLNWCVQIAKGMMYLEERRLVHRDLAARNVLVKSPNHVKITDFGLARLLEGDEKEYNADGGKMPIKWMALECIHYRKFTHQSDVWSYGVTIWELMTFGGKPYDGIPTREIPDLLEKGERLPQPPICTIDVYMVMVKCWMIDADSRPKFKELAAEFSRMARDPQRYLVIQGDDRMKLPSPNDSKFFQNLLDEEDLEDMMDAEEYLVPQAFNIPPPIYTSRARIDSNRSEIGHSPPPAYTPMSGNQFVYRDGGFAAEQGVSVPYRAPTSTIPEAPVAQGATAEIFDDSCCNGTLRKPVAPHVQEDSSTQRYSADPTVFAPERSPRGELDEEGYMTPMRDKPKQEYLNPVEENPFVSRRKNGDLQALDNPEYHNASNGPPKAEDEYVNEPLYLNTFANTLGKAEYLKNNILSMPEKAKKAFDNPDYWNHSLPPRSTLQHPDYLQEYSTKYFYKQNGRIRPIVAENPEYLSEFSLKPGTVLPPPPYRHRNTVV

[5] = target: Tyrosine-protein kinase TXK (Homo sapiens, UniProt P42681); assay: Inhibition of Rlk (unknown origin) after 1 hr by HTRF assay; summary of the method: as §2
Tyrosine-protein kinase TXK, sequence (P42681 whole entry, the tested form may be a part): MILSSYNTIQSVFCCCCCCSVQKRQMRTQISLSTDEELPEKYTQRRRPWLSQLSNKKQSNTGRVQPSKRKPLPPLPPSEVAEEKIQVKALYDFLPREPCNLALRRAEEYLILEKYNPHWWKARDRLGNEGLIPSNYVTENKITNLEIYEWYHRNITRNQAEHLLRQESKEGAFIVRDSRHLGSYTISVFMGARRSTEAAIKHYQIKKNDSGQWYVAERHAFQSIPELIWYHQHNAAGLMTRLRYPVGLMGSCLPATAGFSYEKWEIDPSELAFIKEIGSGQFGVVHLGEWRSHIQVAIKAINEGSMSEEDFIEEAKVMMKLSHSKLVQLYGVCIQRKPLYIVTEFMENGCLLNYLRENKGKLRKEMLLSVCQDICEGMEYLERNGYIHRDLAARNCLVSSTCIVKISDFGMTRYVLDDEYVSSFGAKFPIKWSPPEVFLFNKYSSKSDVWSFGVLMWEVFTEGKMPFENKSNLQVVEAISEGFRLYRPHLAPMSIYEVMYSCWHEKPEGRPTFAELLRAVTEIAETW

[6] = target: Tyrosine-protein kinase BTK (Homo sapiens, UniProt Q06187); assay: Binding affinity to Btk kinase domain (387 to 659) (unknown origin) assessed as compound-protein covalent adduct formation at Cys481 residue at 1:3 protein to compound molar ratio incubated for 3 hrs at 0 degC followed by overnight incubation with trypsin at 37 degC by LC-MS analysis
Tyrosine-protein kinase BTK, sequence (Q06187 whole entry, the tested form may be a part): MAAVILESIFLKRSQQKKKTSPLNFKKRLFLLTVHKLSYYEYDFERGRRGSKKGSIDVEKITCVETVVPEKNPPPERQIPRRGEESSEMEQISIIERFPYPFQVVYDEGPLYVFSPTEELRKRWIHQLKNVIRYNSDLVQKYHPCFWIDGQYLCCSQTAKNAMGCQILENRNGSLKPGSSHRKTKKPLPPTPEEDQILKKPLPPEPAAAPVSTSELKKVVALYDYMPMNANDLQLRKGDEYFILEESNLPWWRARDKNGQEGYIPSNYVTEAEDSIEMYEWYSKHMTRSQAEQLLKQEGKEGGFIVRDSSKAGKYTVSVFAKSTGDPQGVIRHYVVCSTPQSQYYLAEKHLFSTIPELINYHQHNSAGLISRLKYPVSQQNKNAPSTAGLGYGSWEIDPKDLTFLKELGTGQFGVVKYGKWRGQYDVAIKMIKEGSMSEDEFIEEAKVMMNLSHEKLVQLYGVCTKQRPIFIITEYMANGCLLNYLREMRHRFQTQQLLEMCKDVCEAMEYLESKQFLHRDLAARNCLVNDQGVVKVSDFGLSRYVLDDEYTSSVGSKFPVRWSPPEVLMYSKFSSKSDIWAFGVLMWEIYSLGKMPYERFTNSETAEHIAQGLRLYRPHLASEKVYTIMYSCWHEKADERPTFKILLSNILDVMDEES
Summary of the method: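 Covalent Btk kinase-domain adduct digested with trypsin. Resulting peptide fragments analyzed by mass spectrometry to locate the modified residue.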

MM1R = assay: Cytotoxicity against human MM1R cells assessed as growth inhibition at 1 to 10 uM after 72 hrs by CellTiter-Glo luminescent cell viability assay; format: functional, cell-based
WSU-NHL = assay: Cytotoxicity against human WSU-NHL cells assessed as growth inhibition after 72 hrs by CellTiter-Glo luminescent cell viability assay; format: functional
Summary of the method: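 Lymphoma cells seeded at 5000 cells/well, incubated 24 h, then exposed to compounds for 72 h. Viability read by CellTiter-Glo luminescence. GI50 from dose−response curves, mean of two or three independent experiments in triplicate.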

[7] = Stability of the compound in FaSSIF assessed as compound remaining at 1 uM measured at 24 hrs by LC-MS analysis; format: ADME; details: read-out: Stability
Summary of the method: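 Compound solutions in FaSSIF shaken at 350 rpm at 37 °C. Samples taken at 2, 6, 10 and 24 h and quantified by LC−MS as % remaining.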

[8] = Half life in mouse liver microsomes by LC-MS/MS analysis; format: ADME
Summary of the method: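 Liver microsomes incubated with compound and NADPH at 37 °C. Samples taken at several time points, centrifuged, and supernatants analyzed by LC−MS/MS. t1/2 and CL calculated by first-order kinetics. Testosterone, propranolol and clozapine served as positive controls.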

[9] = Half life in ICR mouse at 1 mg/kg, iv by LC-MS analysis; format: ADME, organism-based; set-up: dose 1 mg/kg, route intravenous; details: in vivo
Summary of the method: (§3)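 ICR mice (n = 3) given a single intravenous injection at 1 mg/kg. Blood sampled at various time points and analyzed by LC−MS to derive t1/2, CL and Vss.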

[10] = Clearance in ICR mouse at 1 mg/kg, iv by LC-MS analysis; format: ADME, organism-based; set-up: dose 1 mg/kg, route intravenous; details: in vivo; summary of the method: as §3
[11] = Antitumor activity against human DOHH2 cells xenografted in CB17 SCID mouse assessed as tumor growth inhibition at 10 mg/kg, iv qd administered for 14 days measured over 14 days of compound treatment relative to vehicle-treated control; details: DOHH-2, iv, 336 h, read-out: TGI
[12] = Plasma concentration in CB17 SCID mouse xenografted with human DOHH2 cells at 20 mg/kg, iv qd administered for 14 days measured at 24 hrs post last dose; format: ADME, organism-based, DOHH-2; set-up: dose 20 mg/kg, route intravenous
Summary of the method: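 Same DoHH2 xenograft study in female CB17/SCID mice, tail-vein dosing once daily for 14 days. Plasma compound concentrations determined at 2 and 24 h after the last administration.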

Mus musculus = assay: Toxicity in CB17 SCID mouse xenografted with human DOHH2 cells assessed as body weight fluctuations at 20 mg/kg, iv qd administered for 14 days measured over 14 days of compound treatment; format: organism-based, DOHH-2; set-up: dose 20 mg/kg, route intravenous; details: in vivo, 336 h
Summary of the method: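 DoHH2 subcutaneous xenograft in female CB17/SCID mice (5 × 10⁶ cells; dosing from ~167 mm³ mean tumor volume; n = 6/group). Daily tail-vein dosing for 14 consecutive days. Body weights followed over time across the study.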

[13] = Binding affinity to glutathione in PBS buffer assessed as glutathione-compound adduct formation at 100 uM at pH 7.4 at 37 degC after 2 hrs
Summary of the method: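 Compound (100 μM) incubated with 5 mM glutathione in PBS, pH 7.4, at 37 °C. Checked for GSH−compound adducts after 2 h.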

[14] = target: Tyrosine-protein kinase JAK2 (Homo sapiens) (UniProt O60674); assay: Inhibition of JAK2 (unknown origin) at 0.5 uM by [33P]-ATP filter binding assay; summary of the method: as §1
[15] = target: Tyrosine-protein kinase ABL1 (Homo sapiens) (UniProt P00519); assay: Inhibition of ABL (unknown origin) at 0.5 uM by [33P]-ATP filter binding assay; summary of the method: as §1
Tyrosine-protein kinase ABL1 (Homo sapiens), sequence (P00519 whole entry): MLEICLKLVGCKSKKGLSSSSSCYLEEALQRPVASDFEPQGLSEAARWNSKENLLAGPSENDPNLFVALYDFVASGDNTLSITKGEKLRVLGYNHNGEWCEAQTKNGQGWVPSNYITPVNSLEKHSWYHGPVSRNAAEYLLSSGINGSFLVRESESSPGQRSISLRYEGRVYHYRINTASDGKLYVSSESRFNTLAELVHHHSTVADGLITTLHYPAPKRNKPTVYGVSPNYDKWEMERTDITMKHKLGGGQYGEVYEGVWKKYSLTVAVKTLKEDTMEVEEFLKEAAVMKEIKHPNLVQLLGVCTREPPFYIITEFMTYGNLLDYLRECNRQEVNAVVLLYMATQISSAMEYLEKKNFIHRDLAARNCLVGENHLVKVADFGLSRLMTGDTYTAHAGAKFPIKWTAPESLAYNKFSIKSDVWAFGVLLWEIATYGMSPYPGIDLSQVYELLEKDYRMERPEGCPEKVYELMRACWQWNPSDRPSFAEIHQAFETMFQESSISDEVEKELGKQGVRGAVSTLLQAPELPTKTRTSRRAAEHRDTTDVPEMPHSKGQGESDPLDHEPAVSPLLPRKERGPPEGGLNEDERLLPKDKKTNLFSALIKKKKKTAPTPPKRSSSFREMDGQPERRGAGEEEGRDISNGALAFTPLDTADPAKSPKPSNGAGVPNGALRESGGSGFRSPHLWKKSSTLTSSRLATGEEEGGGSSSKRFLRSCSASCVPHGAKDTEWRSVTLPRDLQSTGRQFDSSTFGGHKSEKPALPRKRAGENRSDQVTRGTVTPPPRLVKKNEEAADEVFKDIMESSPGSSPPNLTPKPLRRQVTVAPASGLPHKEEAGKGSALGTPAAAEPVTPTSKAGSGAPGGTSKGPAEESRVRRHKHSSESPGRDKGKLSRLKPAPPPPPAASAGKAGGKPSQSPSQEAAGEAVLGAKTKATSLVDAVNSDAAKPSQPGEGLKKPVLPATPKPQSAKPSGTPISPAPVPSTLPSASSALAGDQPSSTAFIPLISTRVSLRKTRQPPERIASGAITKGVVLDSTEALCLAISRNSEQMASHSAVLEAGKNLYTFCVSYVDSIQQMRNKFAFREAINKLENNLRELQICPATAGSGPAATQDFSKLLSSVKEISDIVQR

[16] = target: Tyrosine-protein kinase Lck (Homo sapiens) (UniProt P06239); assay: Inhibition of Lck (unknown origin) at 0.5 uM by [33P]-ATP filter binding assay; summary of the method: as §1

In the case of C=CC(=O)Nc1cccc(Nc2ncc(NC(=O)c3cc(NC(=O)c4cccc(C(F)(F)F)c4)ccc3C)cn2)c1, the inhibition [1] is reported as “inactive”, the inhibition [2] is reported as “inactive” and the IC50 [3] is reported as 19 nM. The IC50 [4] was 5.5 nM, the IC50 [5] was 1.9 nM and the Activity [6] was “Active”. For the same compound, the “growth inhibition (GI)” value (MM1R) was “Active”, the GI50 (WSU-NHL) was 31 nM and the remaining at 24 h, 1 µM [7] was 94%. For the same compound, the half-life [8] was 0.64 h, the half-life [9] was 2.8 h and the clearance [10] was 6.85 mL/min/kg. For the same compound, the inhibition in vivo at 10 mg/kg [11] was 60%, the concentration at 24 h [12] was 13 ng/mL and the Activity (Mus musculus) was “Non-toxic”. For the same compound, the Activity [13] was “inactive”, the inhibition [14] was “Active” and the inhibition [15] was “Active”. For the same compound, the inhibition [16] was “Active”.
